From PubChem
CHO parental Ca: signal in parental CHO cells, OX1R antagonist counter-screen. 330,000 tested, 0.63% active. AID 463079. parental CHO-K1, ATP-induced calcium, Fluo-8 fluorescence. inhibition, % at 5.6 µM;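 active = inhibition above that plate's mean sample inhibition plus 3 SD, cut at about 26% in these data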
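Assay system: untransfected parental CHO cell line. Also added: ATP agonist challenge. Dosing: one dose, 5.6 µM nominal. Measured by: Fluo-8 fluorescence. Read-out: % inhibition. Benchmarks: ATP wells versus no-ATP DMSO wells. Repeats: no replicates.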
OX1R antag-1: OX1R (human) antagonism | O43613 | OX1R-expressing cells, FRET antagonist read-out | inhibition, % at 6.6 µM | 330,000 tested, 1.8% active | AID 485270; in the data active = inhibition mostly above about 38%, no sharp cut-off; inactive = mostly below about 40%
Target sequence (O43613 whole entry, looked up): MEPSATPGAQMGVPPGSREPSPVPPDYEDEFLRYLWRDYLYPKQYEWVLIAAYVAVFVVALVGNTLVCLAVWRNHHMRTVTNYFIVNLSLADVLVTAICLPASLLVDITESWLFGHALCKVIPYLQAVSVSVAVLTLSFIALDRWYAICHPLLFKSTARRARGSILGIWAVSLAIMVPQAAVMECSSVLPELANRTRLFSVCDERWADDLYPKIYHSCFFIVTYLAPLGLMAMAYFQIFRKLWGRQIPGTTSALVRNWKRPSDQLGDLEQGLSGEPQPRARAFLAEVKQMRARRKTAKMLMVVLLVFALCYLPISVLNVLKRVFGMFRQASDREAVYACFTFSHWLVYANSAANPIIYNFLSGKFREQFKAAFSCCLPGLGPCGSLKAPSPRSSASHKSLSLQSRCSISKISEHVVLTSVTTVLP
TAAR1 antag: antagonists of human TAAR1; Q96RJ0; CHO RD-HGA16 TAAR1, Fluo-8 calcium fluorescence, antagonist; inhibition, % at 3 µM; 360,000 tested, 1.5% active; AID 624466;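 active = inhibition above a per-plate cutoff, the mean inhibition of test compounds on that plate plus 3 SD, cut at about 49% in these data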
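Material: CHO RD-HGA16 cells bearing hTAAR1; compound dosing: one-point dosing, 3 µM nominal final; schedule: dye loading 75 min at 37 °C, then 30 min room temperature; measured by: calcium fluorescence with Fluo-8; control set: vehicle and agonist controls; replication: n of 1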
GPR7 antagonist: blocks human GPR7 receptor signaling; P48145; GPR7-expressing cells, fluorescence antagonist assay; inhibition, % at 4.4 µM; 290,000 tested, 1.1% active; AID 1861; in the data active = inhibition above about 16%, passing the limit was not always enough;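 note: cells stimulated with the agonist NPW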
TAAR1 agonist: agonists of human TAAR1; 360,000 tested, 0.99% active; Q96RJ0; AID 624467; CHO RD-HGA16 TAAR1, Fluo-8 calcium fluorescence; vehicle wells 0%, saturating PEA agonist 100%; activation, % at 3 µM;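 active = activation above the mean activation of all test compounds in the run plus 3 SD, cut at about 38% in these data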
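Assay system – CHO-derived RD-HGA16 cells with stable Gα16 and human TAAR1 · Compound dosing – one-point dosing at 3 µM (nominal) · Incubation – 17-24 h seeding, 75 min 37 °C dye, 30 min RT · Measured by – kinetic Fluo-8 calcium fluorescence · Control set – DMSO vehicle as 0%, PEA at EC100 as 100% · Repeats – single well for each compound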
OX1R antag-2: human HCRTR1 antagonism | CHO/OX1R cells, Fluo-8 calcium fluorescence, orexin A | inhibition, % at 5 µM | 330,000 tested, 0.43% active | AID 434989;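 active = inhibition above its plate's threshold, mean inhibition of all tested compounds on the plate plus 3 SD, cut at about 37% in these data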
TAAR1 nonsel count: nonselective antagonist in TAAR1 antagonist counter-screen | shares compounds with TAAR1 antag | inhibition, % at 3 µM | counterscreen cell line, calcium fluorescence, antagonist mode | 2,400 tested, 77% active; in the data active = inhibition above about 22%;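 note: CHO-Ga16 host cells stimulated with ATP at an EC80 level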
TAAR1 antag conf: human TAAR1 antagonism, confirmed; shares compounds with TAAR1 antag; TAAR1-expressing cells, fluorescence antagonist read-out; inhibition, % at 3 µM; 2,400 tested, 40% active; in the data active = inhibition above about 49%;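 note: CHO-Ga16 host cells challenged with agonist PEA near its EC80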
Ga16 ag counter: counter-screen for TAAR1 antagonists: nonselective Ga16 agonists; 2,400 tested, 18% active; AID 651953; Ga16-expressing cells, calcium fluorescence, agonist counterscreen; activation, % at 3 µM; shares compounds with TAAR1 antag; in the data active = activation above about 12%
TAAR1 ag count: counter-screen for human TAAR1 antagonists: TAAR1 agonists; shares compounds with TAAR1 antag; hTAAR1 cell line, fluorescence activation, agonist mode; activation, % at 3 µM; 2,400 tested, 2% active; AID 651955; in the data active = activation above about 37%;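 note: CHO cells stably expressing TAAR1 with calcium dye readout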
Of the large screens only hits and unclear results are named; the others gave an inactive call (follow-up assays come after a bar, where shown). The list is not random: actives were taken first. Their share in the collection is about 4.6%.

CCCCN(Cc1cc2ccccc2[nH]c1=O)S(=O)(=O)c1ccc(C)cc1	TAAR1 antag 62.5 | TAAR1 nonsel count inactive | TAAR1 antag conf inactive | Ga16 ag counter inactive | TAAR1 ag count inactive
COc1ccc(Cl)cc1Nc1nc(NCCO)nc(N2CCCC2)n1	none
CCCCN(CC)C(=O)Cc1ccc(Br)cc1	none
CCOC(=O)CSc1nc2sc(C)c(C)c2c(=O)[nH]1	none
O=C(Nc1ccn(CCCNC2CCN(Cc3ccccc3)CC2)c(=O)n1)OCc1ccccc1	none (no result: CHO parental Ca, OX1R antag-1, GPR7 antagonist, OX1R antag-2)
O=C(NCc1cccc(C(F)(F)F)c1)c1cc(-c2ccccc2)nn1CC1CC(c2cccnc2)=NO1 (centres undefined)	none (no result: GPR7 antagonist)
O=c1c2ccccc2nc(/C=C/c2cc(Br)ccc2O)n1CCCO	TAAR1 antag 58 | TAAR1 nonsel count inactive | TAAR1 antag conf inactive | Ga16 ag counter inactive | TAAR1 ag count inactive
CCc1ccc2nc(N(CCCN(C)C)C(=O)c3ccc(S(=O)(=O)N4CCc5ccccc5C4)cc3)sc2c1	none
NC(Cc1ccc(C(F)(F)F)cc1)c1csc(Nc2ccc(C(=O)c3ccccc3)cc2)n1 (centres undefined)	none (no result: CHO parental Ca, OX1R antag-1, GPR7 antagonist, OX1R antag-2)
COc1cc(NC(=O)N2CCNC2=O)cc(C(=O)Nc2cccc(C(F)(F)F)c2)c1	TAAR1 antag 51 (no result: GPR7 antagonist) | TAAR1 nonsel count inactive | TAAR1 antag conf inactive | Ga16 ag counter inactive | TAAR1 ag count inactive
CC(=O)N=C(N)Sc1nc2ccccc2[nH]1	none
CCOCC(=O)Nc1ccc(C(=O)Nc2ccccc2Cl)cc1	none
COCCNC(=O)Nc1ccc2nc(-c3cccs3)c(-c3cccs3)nc2c1	none
O=C(N/N=C/c1cccc(OC(=O)c2ccccc2Cl)c1)c1cccnc1	TAAR1 antag 54.0 | TAAR1 nonsel count inactive | TAAR1 antag conf inactive | Ga16 ag counter inactive | TAAR1 ag count inactive
COc1cc(CC(=O)Nc2cccc(S(=O)(=O)N(C)c3ccccc3)c2)cc(OC)c1OC	none (no result: GPR7 antagonist)
COc1ccc(-n2ncc3c(N4CCN(Cc5ccccc5)CC4)ncnc32)cc1	TAAR1 antag 60 | TAAR1 nonsel count 28 | TAAR1 antag conf 50 | Ga16 ag counter inactive | TAAR1 ag count inactive
COc1cc(/C=N/NC(=O)c2cccnc2)ccc1OC(=O)c1ccc2c(c1)OCO2	TAAR1 antag 54.3 | TAAR1 nonsel count 26.4 | TAAR1 antag conf inactive | Ga16 ag counter inactive | TAAR1 ag count inactive
COc1cc(NC(=O)c2ccccc2OCc2ccccc2)cc(OC)c1OC	OX1R antag-1 44.5, TAAR1 antag 61.4 | TAAR1 nonsel count inactive | TAAR1 antag conf inactive | Ga16 ag counter inactive | TAAR1 ag count inactive
Cc1[nH]c2ccccc2c1/C=N/NC(=O)c1ccccc1	none
Cn1cccc1C(=O)NNC(=O)COc1ccc(C#N)cc1	none (no result: GPR7 antagonist)
C[C@H](NC(=O)c1nc[nH]c1C(=O)NCC(=O)OCc1ccccc1)c1ccccc1	TAAR1 antag 64 | TAAR1 nonsel count 32 | TAAR1 antag conf 50 | Ga16 ag counter inactive | TAAR1 ag count inactive
COc1cccc2sc3ccc(C#CC4(O)CCCCC4)cc3c(=O)c12	TAAR1 antag 60 | TAAR1 nonsel count 22 | TAAR1 antag conf inactive | Ga16 ag counter inactive | TAAR1 ag count inactive
CCc1ccc(NC(=O)COC(=O)CCC2CCCC2)cc1	none (no result: GPR7 antagonist)
O=C(CNC(=O)c1nc[nH]c1C(=O)NCC(=O)OCc1ccccc1)OCc1ccccc1	TAAR1 antag 69.3 | TAAR1 nonsel count 36.6 | TAAR1 antag conf 56.4 | Ga16 ag counter inactive | TAAR1 ag count inactive
Cc1nn(CC(=O)NC(C)CCc2ccccc2)c(=O)c2nn(-c3ccccc3)c(C)c12 (centres undefined)	none
CC(C)(Oc1ccc(Cl)cc1)C(=O)NCC(c1cccs1)N1CCOCC1 (centres undefined)	TAAR1 antag 58 (no result: GPR7 antagonist) | TAAR1 nonsel count inactive | TAAR1 antag conf inactive | Ga16 ag counter inactive | TAAR1 ag count inactive
CCc1ccc(OCCNC(=O)c2ccccc2SCc2ccccc2)cc1	TAAR1 antag 61 | TAAR1 nonsel count 25 | TAAR1 antag conf inactive | Ga16 ag counter inactive | TAAR1 ag count inactive
COc1ccc(C2=NS(=O)(=O)N(C)C(C(=O)N3CCc4ccccc4C3)=C2)cc1OC	TAAR1 antag 68 | TAAR1 nonsel count 40 | TAAR1 antag conf 50 | Ga16 ag counter inactive | TAAR1 ag count 51
CCCN(CCC)Cc1c(C(=O)N/N=C/c2cccs2)nnn1-c1nonc1N	none
Cc1cccc(OCC(=O)Nc2nc3ccc([N+](=O)[O-])cc3s2)c1C	none
CC1(c2nnc(-c3ccc(F)cc3)o2)CC(c2cccnc2)=NO1 (centres undefined)	none (no result: GPR7 antagonist)
CCOC(=O)Cc1csc(NC(=O)c2ccc(N3CCOCC3)cc2[N+](=O)[O-])n1	TAAR1 antag 55 (no result: GPR7 antagonist) | TAAR1 nonsel count 38 | TAAR1 antag conf 53 | Ga16 ag counter inactive | TAAR1 ag count inactive
